# Target: Poly [ADP-ribose] polymerase 1 (Homo sapiens, UniProt P09874)
# Details: not given
# Chain of Poly [ADP-ribose] polymerase 1 (P09874 whole entry): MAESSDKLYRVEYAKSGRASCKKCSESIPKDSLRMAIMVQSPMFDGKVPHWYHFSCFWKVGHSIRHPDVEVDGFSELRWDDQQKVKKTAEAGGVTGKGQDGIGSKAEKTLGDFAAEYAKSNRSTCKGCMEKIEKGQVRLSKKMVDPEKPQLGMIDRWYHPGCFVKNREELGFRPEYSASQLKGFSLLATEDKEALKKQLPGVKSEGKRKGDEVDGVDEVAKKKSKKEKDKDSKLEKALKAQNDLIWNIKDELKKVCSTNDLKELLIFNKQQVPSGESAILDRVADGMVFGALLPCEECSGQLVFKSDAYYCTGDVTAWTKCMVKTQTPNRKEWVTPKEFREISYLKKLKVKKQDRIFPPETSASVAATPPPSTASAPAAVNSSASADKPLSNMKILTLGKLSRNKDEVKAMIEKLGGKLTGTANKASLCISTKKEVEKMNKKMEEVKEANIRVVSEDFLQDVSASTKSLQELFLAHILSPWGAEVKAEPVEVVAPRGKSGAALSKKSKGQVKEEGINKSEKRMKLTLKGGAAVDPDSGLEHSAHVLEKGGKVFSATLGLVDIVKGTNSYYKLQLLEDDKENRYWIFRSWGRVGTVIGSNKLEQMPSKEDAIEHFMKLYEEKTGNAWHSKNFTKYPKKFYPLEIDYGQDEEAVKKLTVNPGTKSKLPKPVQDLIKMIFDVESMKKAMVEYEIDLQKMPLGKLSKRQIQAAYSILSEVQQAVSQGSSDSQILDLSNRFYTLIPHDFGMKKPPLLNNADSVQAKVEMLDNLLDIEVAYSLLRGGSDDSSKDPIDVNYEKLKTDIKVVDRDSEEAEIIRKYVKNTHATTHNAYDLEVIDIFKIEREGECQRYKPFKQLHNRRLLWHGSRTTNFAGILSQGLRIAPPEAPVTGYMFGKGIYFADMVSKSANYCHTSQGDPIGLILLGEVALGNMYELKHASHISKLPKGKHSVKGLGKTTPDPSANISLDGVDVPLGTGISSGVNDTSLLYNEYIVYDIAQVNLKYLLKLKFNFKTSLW
row,IC50 [nM],Structure (SMILES)
1,5.7,Cc1c(Cc2ccc(F)c(C(=O)N3CCN(C(=O)C4(N(C)C)CC4)CC3)c2)n[nH]c(=O)c1C
2,2,CNC(C)(C)C(=O)N1CCN(C(=O)c2cc(Cc3c[nH]c(=O)c4cc(Cl)c(Cl)n34)ccc2F)CC1
3,3.1,Cc1c(Cc2ccc(F)c(C(=O)N3CCN(C(=O)[C@@H]4CCCN4)CC3)c2)n[nH]c(=O)c1C
4,3.7,CNC(C)(C)C(=O)N1CCN(C(=O)c2cc(Cc3n[nH]c(=O)c(C)c3C)ccc2F)CC1
5,1.8,C=CCC1(C(=O)N2CCN(C(=O)c3cc(Cc4n[nH]c(=O)c(C)c4C)ccc3F)CC2)CCCN1 (stereo not drawn)
6,3.8,CCC1(C(=O)N2CCN(C(=O)c3cc(Cc4n[nH]c(=O)c(C)c4C)ccc3F)CC2)CCCN1 (stereo not drawn)

# Continued, molecule first:
row,Structure (SMILES),IC50 [nM]
1,Cc1c(Cc2ccc(F)c(C(=O)N3CCN(C(=O)C4(C)CCCO4)CC3)c2)n[nH]c(=O)c1C (stereo not drawn),2.8
2,Cc1c(Cc2ccc(F)c(C(=O)N3CCN(C(=O)[C@@]4(C)CCN4)CC3)c2)n[nH]c(=O)c1C,3.1
3,Cc1c(Cc2ccc(F)c(C(=O)N3CCN(C(=O)[C@@]4(C)CCCN4)CC3)c2)n[nH]c(=O)c1C,1.3
4,Cc1c(Cc2ccc(F)c(C(=O)N3CCC4(CCNC4)CC3)c2)n[nH]c(=O)c1C,4.7
5,Cc1c(Cc2ccc(F)c(C(=O)N3CCN(C(=O)C(C)(C)N(C)C)CC3)c2)n[nH]c(=O)c1C,1.8
6,Cc1c(Cc2ccc(F)c(C(=O)N3CCN(C(=O)C4(Cc5ccccc5)CCCN4)CC3)c2)n[nH]c(=O)c1C (stereo not drawn),3.3
7,Cc1c(Cc2ccc(F)c(C(=O)N3CCN(C(=O)C4(Nc5ccccc5)CCCC4)CC3)c2)n[nH]c(=O)c1C,3.9
8,Cc1c(Cc2ccc(F)c(C(=O)N3CCN(C(=O)C4(NCC5CC5)CCCCC4)CC3)c2)n[nH]c(=O)c1C,3.5
9,Cc1c(Cc2ccc(F)c(C(=O)N3CCC4(CCCN4C)CC3)c2)n[nH]c(=O)c1C,4.5
10,Cc1c(Cc2ccc(F)c(C(=O)N3CCN(C(=O)C4(Cc5ccc(F)cc5)CCCN4)CC3)c2)n[nH]c(=O)c1C (stereo not drawn),3.6

# Tested on: not listed separately
# Assay: Oral bioavailability in rat
# Assay type: ADME, organism-based
# Details: in vivo
row,Structure (SMILES),bioavailability [%]
1,Cc1c(Cc2ccc(F)c(C(=O)N3CCN(C(=O)[C@@]4(C)CCN4)CC3)c2)n[nH]c(=O)c1C,< 3
2,CCC1(C(=O)N2CCN(C(=O)c3cc(Cc4n[nH]c(=O)c(C)c4C)ccc3F)CC2)CCCN1 (stereo not drawn),< 3

# Tested on: HeLa
# Assay: Selectivity for BRCA1 deficient human HeLa cells over BRCA1 expressing HeLa cells
# Assay type: functional
# Details: not given
row,Structure (SMILES),Ratio
1,CNC(C)(C)C(=O)N1CCN(C(=O)c2cc(Cc3c[nH]c(=O)c4cc(Cl)c(Cl)n34)ccc2F)CC1,>100
2,Cc1c(Cc2ccc(F)c(C(=O)N3CCN(C(=O)[C@@]4(C)CCCN4)CC3)c2)n[nH]c(=O)c1C,100

# Tested on: not listed separately
# Assay: Intrinsic clearance in rat liver microsomes
# Assay type: ADME, Microsome
# Details: not given
row,microsomal CLint [µL/min/mg],Structure (SMILES)
1,122,CNC(C)(C)C(=O)N1CCN(C(=O)c2cc(Cc3c[nH]c(=O)c4cc(Cl)c(Cl)n34)ccc2F)CC1
2,7,CNC(C)(C)C(=O)N1CCN(C(=O)c2cc(Cc3n[nH]c(=O)c(C)c3C)ccc2F)CC1
3,6,CCC1(C(=O)N2CCN(C(=O)c3cc(Cc4n[nH]c(=O)c(C)c4C)ccc3F)CC2)CCCN1 (stereo not drawn)

row,Structure (SMILES),microsomal CLint [µL/min/mg]
1,Cc1c(Cc2ccc(F)c(C(=O)N3CCN(C(=O)[C@@]4(C)CCN4)CC3)c2)n[nH]c(=O)c1C,< 1

# Target: CYP3A4 (Homo sapiens, UniProt P08684)
# Assay: Inhibition of CYP3A4 at 10 uM
# Assay type: ADME
# Details: not given
# Chain of CYP3A4 (P08684 whole entry): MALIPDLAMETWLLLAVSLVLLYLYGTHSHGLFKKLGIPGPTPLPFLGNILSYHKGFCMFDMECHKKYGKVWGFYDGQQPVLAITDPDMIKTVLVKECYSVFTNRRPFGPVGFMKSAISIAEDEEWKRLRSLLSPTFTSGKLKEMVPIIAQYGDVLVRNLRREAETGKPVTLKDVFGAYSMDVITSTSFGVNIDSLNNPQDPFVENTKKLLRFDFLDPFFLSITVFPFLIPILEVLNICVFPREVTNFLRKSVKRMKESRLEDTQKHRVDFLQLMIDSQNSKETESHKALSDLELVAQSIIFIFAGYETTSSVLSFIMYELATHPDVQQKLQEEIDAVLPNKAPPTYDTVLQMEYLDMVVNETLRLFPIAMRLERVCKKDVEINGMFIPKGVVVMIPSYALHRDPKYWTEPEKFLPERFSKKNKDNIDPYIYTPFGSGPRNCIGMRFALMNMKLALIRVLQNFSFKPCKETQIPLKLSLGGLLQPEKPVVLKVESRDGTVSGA
row,inhibition at 10 µM [%],Structure (SMILES)
1,25,CNC(C)(C)C(=O)N1CCN(C(=O)c2cc(Cc3c[nH]c(=O)c4cc(Cl)c(Cl)n34)ccc2F)CC1
2,73,Cc1c(Cc2ccc(F)c(C(=O)N3CCN(C(=O)C4(Cc5ccc(F)cc5)CCCN4)CC3)c2)n[nH]c(=O)c1C (stereo not drawn)

# Tested on: not listed separately
# Assay: Drug excretion in iv dosed rat urine after 24 hrs
# Assay type: ADME, organism-based
# Details: read-out: Activity
row,Structure (SMILES),dose excreted at 24 h [%]
1,Cc1c(Cc2ccc(F)c(C(=O)N3CCN(C(=O)[C@@]4(C)CCN4)CC3)c2)n[nH]c(=O)c1C,11

# Tested on: HeLa
# Assay: Antiproliferative activity against BRCA1 expressing human HeLa cells
# Assay type: functional
# Details: not given
# How it was run: (§1)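 Antiproliferation in HeLa cells, BRCA1-deficient and BRCA wild-type lines. Read-out is CC50 in nM. Values are means of at least two experiments.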
row,Structure (SMILES),CC50 [nM]
1,Cc1c(Cc2ccc(F)c(C(=O)N3CCN(C(=O)C4(N(C)C)CC4)CC3)c2)n[nH]c(=O)c1C,7700
2,CNC(C)(C)C(=O)N1CCN(C(=O)c2cc(Cc3c[nH]c(=O)c4cc(Cl)c(Cl)n34)ccc2F)CC1,> 5000
3,Cc1c(Cc2ccc(F)c(C(=O)N3CCN(C(=O)C4(C)CCCO4)CC3)c2)n[nH]c(=O)c1C (stereo not drawn),11000
4,Cc1c(Cc2ccc(F)c(C(=O)N3CCN(C(=O)[C@@]4(C)CCN4)CC3)c2)n[nH]c(=O)c1C,> 40000
5,Cc1c(Cc2ccc(F)c(C(=O)N3CCN(C(=O)[C@@]4(C)CCCN4)CC3)c2)n[nH]c(=O)c1C,> 5000
6,Cc1c(Cc2ccc(F)c(C(=O)N3CCC4(CCNC4)CC3)c2)n[nH]c(=O)c1C,> 5000
7,Cc1c(Cc2ccc(F)c(C(=O)N3CCN(C(=O)[C@@H]4CCCN4)CC3)c2)n[nH]c(=O)c1C,> 10000
8,Cc1c(Cc2ccc(F)c(C(=O)N3CCN(C(=O)C(C)(C)N(C)C)CC3)c2)n[nH]c(=O)c1C,> 2500
9,CNC(C)(C)C(=O)N1CCN(C(=O)c2cc(Cc3n[nH]c(=O)c(C)c3C)ccc2F)CC1,> 5000
10,Cc1c(Cc2ccc(F)c(C(=O)N3CCN(C(=O)C4(Cc5ccccc5)CCCN4)CC3)c2)n[nH]c(=O)c1C (stereo not drawn),> 5000
11,C=CCC1(C(=O)N2CCN(C(=O)c3cc(Cc4n[nH]c(=O)c(C)c4C)ccc3F)CC2)CCCN1 (stereo not drawn),19000
12,Cc1c(Cc2ccc(F)c(C(=O)N3CCN(C(=O)C4(Nc5ccccc5)CCCC4)CC3)c2)n[nH]c(=O)c1C,870
13,CCC1(C(=O)N2CCN(C(=O)c3cc(Cc4n[nH]c(=O)c(C)c4C)ccc3F)CC2)CCCN1 (stereo not drawn),16000
14,CNC1(C(=O)N2CCN(C(=O)c3cc(Cc4n[nH]c(=O)c(C)c4C)ccc3F)CC2)CC1,> 5000
15,Cc1c(Cc2ccc(F)c(C(=O)N3CCN(C(=O)C4(NCC5CC5)CCCCC4)CC3)c2)n[nH]c(=O)c1C,1900
16,Cc1c(Cc2ccc(F)c(C(=O)N3CCC4(CCCN4C)CC3)c2)n[nH]c(=O)c1C,> 5000
17,Cc1c(Cc2ccc(F)c(C(=O)N3CCN(C(=O)C4(Cc5ccc(F)cc5)CCCN4)CC3)c2)n[nH]c(=O)c1C (stereo not drawn),2700

# Target: Voltage-gated inwardly rectifying potassium channel KCNH2 (Homo sapiens, UniProt Q12809)
# Assay: Inhibition of human ERG
# Details: not given
# Chain of Voltage-gated inwardly rectifying potassium channel KCNH2 (Q12809 whole entry): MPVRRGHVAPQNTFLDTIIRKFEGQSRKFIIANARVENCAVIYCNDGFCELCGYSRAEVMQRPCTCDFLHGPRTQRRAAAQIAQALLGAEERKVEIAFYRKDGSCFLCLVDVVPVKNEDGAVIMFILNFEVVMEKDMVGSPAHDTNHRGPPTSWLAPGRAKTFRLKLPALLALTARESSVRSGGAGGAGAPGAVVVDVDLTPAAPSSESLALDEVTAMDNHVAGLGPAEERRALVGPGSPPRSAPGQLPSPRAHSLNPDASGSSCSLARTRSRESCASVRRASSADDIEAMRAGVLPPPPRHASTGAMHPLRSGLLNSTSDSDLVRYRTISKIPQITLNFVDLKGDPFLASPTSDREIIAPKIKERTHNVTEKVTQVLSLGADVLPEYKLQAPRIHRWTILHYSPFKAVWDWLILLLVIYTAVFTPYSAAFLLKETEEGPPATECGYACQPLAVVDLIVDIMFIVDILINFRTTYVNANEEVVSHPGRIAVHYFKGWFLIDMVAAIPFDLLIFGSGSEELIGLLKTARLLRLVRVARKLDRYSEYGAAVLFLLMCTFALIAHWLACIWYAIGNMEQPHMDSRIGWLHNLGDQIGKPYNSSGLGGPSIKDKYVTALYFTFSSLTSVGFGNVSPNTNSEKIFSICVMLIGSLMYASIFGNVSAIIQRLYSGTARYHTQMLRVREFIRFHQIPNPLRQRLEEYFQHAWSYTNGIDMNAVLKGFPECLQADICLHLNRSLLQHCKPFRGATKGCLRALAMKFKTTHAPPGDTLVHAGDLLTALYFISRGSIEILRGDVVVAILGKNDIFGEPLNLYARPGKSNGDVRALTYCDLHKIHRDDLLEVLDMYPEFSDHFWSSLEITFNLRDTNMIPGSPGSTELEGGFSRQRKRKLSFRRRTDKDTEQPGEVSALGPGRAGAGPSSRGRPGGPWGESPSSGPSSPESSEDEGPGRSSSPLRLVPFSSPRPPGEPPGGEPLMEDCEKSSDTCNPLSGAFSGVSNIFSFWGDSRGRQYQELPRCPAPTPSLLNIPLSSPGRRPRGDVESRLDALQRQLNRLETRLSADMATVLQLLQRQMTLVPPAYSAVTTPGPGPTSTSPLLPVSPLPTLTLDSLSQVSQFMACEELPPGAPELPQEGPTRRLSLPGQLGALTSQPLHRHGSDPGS
row,Structure (SMILES),IC50 [nM]
1,CNC(C)(C)C(=O)N1CCN(C(=O)c2cc(Cc3c[nH]c(=O)c4cc(Cl)c(Cl)n34)ccc2F)CC1,11000

# Tested on: not listed separately
# Assay: Intrinsic clearance in human liver microsomes
# Assay type: ADME, Microsome
# Details: not given
row,microsomal CLint [µL/min/mg],Structure (SMILES)
1,10,CNC(C)(C)C(=O)N1CCN(C(=O)c2cc(Cc3n[nH]c(=O)c(C)c3C)ccc2F)CC1
2,13,CCC1(C(=O)N2CCN(C(=O)c3cc(Cc4n[nH]c(=O)c(C)c4C)ccc3F)CC2)CCCN1 (stereo not drawn)

row,Structure (SMILES),microsomal CLint [µL/min/mg]
1,Cc1c(Cc2ccc(F)c(C(=O)N3CCN(C(=O)[C@@]4(C)CCN4)CC3)c2)n[nH]c(=O)c1C,3

# Tested on: not listed separately
# Assay: Induction of CYP450 at 10 uM relative to refampicin
# Assay type: ADME
# Details: not given
row,Activity [%],Structure (SMILES)
1,14,CNC(C)(C)C(=O)N1CCN(C(=O)c2cc(Cc3c[nH]c(=O)c4cc(Cl)c(Cl)n34)ccc2F)CC1

# Tested on: not listed separately
# Assay: Clearance in rat
# Assay type: ADME, organism-based
# Details: in vivo
row,clearance [mL/min/kg],Structure (SMILES)
1,> 200,CNC(C)(C)C(=O)N1CCN(C(=O)c2cc(Cc3c[nH]c(=O)c4cc(Cl)c(Cl)n34)ccc2F)CC1
2,64,CNC(C)(C)C(=O)N1CCN(C(=O)c2cc(Cc3n[nH]c(=O)c(C)c3C)ccc2F)CC1

# Tested on: HeLa
# Assay: Antiproliferative activity against BRCA1 deficient human HeLa cells
# Assay type: functional
# Details: not given
# How it was run: as §1
row,Structure (SMILES),CC50 [nM]
1,Cc1c(Cc2ccc(F)c(C(=O)N3CCN(C(=O)C4(N(C)C)CC4)CC3)c2)n[nH]c(=O)c1C,350
2,CNC(C)(C)C(=O)N1CCN(C(=O)c2cc(Cc3c[nH]c(=O)c4cc(Cl)c(Cl)n34)ccc2F)CC1,53
3,Cc1c(Cc2ccc(F)c(C(=O)N3CCN(C(=O)C4(C)CCCO4)CC3)c2)n[nH]c(=O)c1C (stereo not drawn),380
4,Cc1c(Cc2ccc(F)c(C(=O)N3CCN(C(=O)[C@@]4(C)CCN4)CC3)c2)n[nH]c(=O)c1C,78
5,Cc1c(Cc2ccc(F)c(C(=O)N3CCN(C(=O)[C@@]4(C)CCCN4)CC3)c2)n[nH]c(=O)c1C,45
6,Cc1c(Cc2ccc(F)c(C(=O)N3CCC4(CCNC4)CC3)c2)n[nH]c(=O)c1C,> 5000
7,Cc1c(Cc2ccc(F)c(C(=O)N3CCN(C(=O)[C@@H]4CCCN4)CC3)c2)n[nH]c(=O)c1C,3000
8,Cc1c(Cc2ccc(F)c(C(=O)N3CCN(C(=O)C(C)(C)N(C)C)CC3)c2)n[nH]c(=O)c1C,360
9,CNC(C)(C)C(=O)N1CCN(C(=O)c2cc(Cc3n[nH]c(=O)c(C)c3C)ccc2F)CC1,280
10,Cc1c(Cc2ccc(F)c(C(=O)N3CCN(C(=O)C4(Cc5ccccc5)CCCN4)CC3)c2)n[nH]c(=O)c1C (stereo not drawn),53
11,C=CCC1(C(=O)N2CCN(C(=O)c3cc(Cc4n[nH]c(=O)c(C)c4C)ccc3F)CC2)CCCN1 (stereo not drawn),31
12,Cc1c(Cc2ccc(F)c(C(=O)N3CCN(C(=O)C4(Nc5ccccc5)CCCC4)CC3)c2)n[nH]c(=O)c1C,130
13,CCC1(C(=O)N2CCN(C(=O)c3cc(Cc4n[nH]c(=O)c(C)c4C)ccc3F)CC2)CCCN1 (stereo not drawn),24
14,CNC1(C(=O)N2CCN(C(=O)c3cc(Cc4n[nH]c(=O)c(C)c4C)ccc3F)CC2)CC1,240
15,Cc1c(Cc2ccc(F)c(C(=O)N3CCN(C(=O)C4(NCC5CC5)CCCCC4)CC3)c2)n[nH]c(=O)c1C,170
16,Cc1c(Cc2ccc(F)c(C(=O)N3CCC4(CCCN4C)CC3)c2)n[nH]c(=O)c1C,100
17,Cc1c(Cc2ccc(F)c(C(=O)N3CCN(C(=O)C4(Cc5ccc(F)cc5)CCCN4)CC3)c2)n[nH]c(=O)c1C (stereo not drawn),9.1

# Reference: ChEMBL document CHEMBL1158507, “Development of substituted 6-[4-fluoro-3-(piperazin-1-ylcarbonyl)benzyl]-4,5-dimethylpyridazin-3(2H)-ones as potent poly(ADP-ribose) polymerase-1 (PARP-1) inhibitors active in BRCA deficient cells” (Bioorg Med Chem Lett, 2010)
